ChEMBL document CHEMBL4138115, “An evaluation of Minor Groove Binders as anti-fungal and anti-mycobacterial therapeutics” (Eur J Med Chem, 2017)
≈ marks a conversion by molar mass, not a printed value. Calls of active or inactive are those of the source. The rule behind the calls is not given here.

How the values were obtained:
[1] = system: Staphylococcus aureus; assay: Antibacterial activity against methicillin-resistant Staphylococcus aureus ATCC 43300 after 18 hrs by two-fold serial dilution assay; format: functional; conditions: ATCC 43300, 18 h
Method in brief: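 MRSA ATCC 43300 grown overnight in cation-adjusted Mueller Hinton broth at 37 °C, diluted 40-fold, grown 1.5–3 h to mid-log. Inoculated at 5 × 10⁵ CFU/mL into two-fold compound dilutions (final 32–0.25 range). Incubated 18 h at 37 °C without shaking; OD600 read. Inhibition normalised to media-only and untreated-bacteria controls. MIC taken as lowest concentration giving ≥80% inhibition; duplicates (n = 2).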

[2] = system: Mycobacterium tuberculosis; assay: Antimycobacterial activity against GFP labelled Mycobacterium tuberculosis H37Rv up to 14 days by fluorescence assay; format: functional
Method in brief: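 GFP-labelled Mtb H37Rv at 1 × 10^5 CFU/well in 7H9 broth with 10% OADC and 25 kanamycin. Two-fold compound dilutions were tested. Incubated at 37 °C without shaking.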

[3] = system: Candida albicans; assay: Antifungal activity against Candida albicans ATCC 90028 after 24 hrs by resazurin dye-based two-fold serial dilution assay; format: functional; conditions: ATCC 90028, 24 h
[4] = system: Cryptococcus neoformans; assay: Antifungal activity against Cryptococcus neoformans ATCC 208821 after 24 hrs by resazurin dye-based two-fold serial dilution assay; format: functional
[5] = system: Trypanosoma congolense; assay: Antiparasitic activity against Trypanosoma congolense IL3000 after 69 hrs by Alamar blue assay; format: functional, organism-based; conditions: IL3000, 69 h
Method in brief: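 Bloodstream-form IL3000 counted electronically and seeded at 1.25 × 10⁵ trypanosomes/ml into threefold serial compound dilutions. Kept 69 h at 34 °C, 5% CO₂, then resazurin (12.5 mg per 100 mL PBS) added for 3 h. Fluorescence ex 536/em 588 nm gives EC50. Three separate assay runs.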

[6] = system: Trypanosoma brucei brucei; assay: Antiparasitic activity against Trypanosoma brucei brucei Lister 427 after 48 hrs by Alamar blue assay; format: functional, organism-based; conditions: Lister 427, 48 h
Method in brief: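 Bloodstream-form Lister 427 in HMI-9 with 10% heat-inactivated FBS, counted by haemocytometer and seeded at 2 × 10⁴ cells/mL over serial compound dilutions. After 48 h at 37 °C, 5% CO₂, resazurin (0.49 mM solution in PBS) added for a further 24 h. Fluorescence ex 544/em 590 nm; EC50 from curve fit. Duplicates, at least three independent occasions.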

[7] = Lipophilicity of the compound assessed as retention time by HPLC method; format: physicochemical
Method in brief: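 Reverse-phase C18 HPLC with water and acetonitrile, each containing 0.1% TFA. Gradient runs from 100% water to 100% acetonitrile over 1 h; lipophilicity reported as retention time in minutes.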

[8] = system: Salmon testes DNA; assay: Binding affinity to wild type salmon sperm DNA assessed as change in melting temperature at 10 uM; format: nucleic-acid assay; conditions: Salmonidae
[9] = Cytotoxicity against HEK293 cells reduction in cell viability after 20 hrs by resazurin dye based fluorescence assay; conditions: human
Method in brief: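 HEK-293 cells at 4000 per well in DMEM with 10% FBS, exposed to two-fold dilutions from 32 to 0.25 (final) for 20 h at 37 °C, 5% CO₂. Resazurin added (100 final) for 3 h more; fluorescence ex 560/em 590 nm. CC50 is the concentration giving 50% cytotoxicity. Duplicates.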

SMILES	MIC80 [1] [µg/mL]	MIC99 [2]	MIC80 [3] [µg/mL]	MIC70 [4] [µg/mL]	EC50 [5] [µM]	EC50 [6] [µM]	Retention_time [7] [min]	ΔTm [8] [°C]	CC50 at 20 h [9] [µg/mL]	MIC99 ([2]; 336 h) [µg/mL]
CN(C)CCCNC(=O)c1cc(NC(=O)c2cc(NC(=O)c3cc(NC(=N)N)cn3C)cn2C)cn1C	> 32	inactive	> 32	>32	6.2	> 100	14.2	5	–	–
CC(=O)Nc1cc(C(=O)Nc2cc(C(=O)Nc3cc(C(=O)NCCCN(C)C)n(CCC(C)C)c3)n(C)c2)n(C)c1	> 32	inactive	> 32	>32	6.5	54	22.8	3	–	–
CC(C)CCn1cc(NC(=O)c2cc(NC(=O)c3cc(NC(=N)N)cn3C)cn2C)cc1C(=O)NCCCN(C)C	> 32	inactive	> 32	32 (≈ 56.5 µM)	5.2	49	20.1	4	> 32	–
CN(C)CCCNC(=O)c1cc(NC(=O)c2cc(NC(=O)c3cc(NC(=N)c4ccccc4)cn3C)cn2C)cn1C	> 32	inactive	> 32	>32	2.2	> 100	17.8	11	–	–
COc1cccc(C(=N)Nc2cc(C(=O)Nc3cc(C(=O)Nc4cc(C(=O)NCCCN(C)C)n(CCC(C)C)c4)n(C)c3)n(C)c2)c1	> 32	inactive	> 32	>32	1.4	24	23.8	5	> 32	–
CC(C)CCc1sc(NC(=O)c2cc(NC(=O)c3cc(NC(=N)c4cnc5ccccc5c4)cn3C)cn2C)nc1C(=O)NCCCN(C)C	1 (≈ 1.43 µM)	inactive	> 32	0.25 (≈ 0.359 µM)	1.9	3.3	27.3	2	1.2 (≈ 1.72 µM)	–
CC(=O)Nc1cc(C(=O)Nc2cc(C(=O)Nc3nc(C(=O)NCCCN(C)C)c(CCC(C)C)s3)n(C)c2)n(C)c1	16 (≈ 27.4 µM)	inactive	> 32	16 (≈ 27.4 µM)	9.1	28	27.1	4	> 32	–
CC(C)CCc1sc(NC(=O)c2cc(NC(=O)c3cc(NC(=N)c4ccc(Cl)cc4)cn3C)cn2C)nc1C(=O)NCCCN(C)C	8 (≈ 11.8 µM)	–	> 32	4 (≈ 5.88 µM)	4.3	13	26.8	4	10 (≈ 14.7 µM)	13 (≈ 19.1 µM)
CC(C)CCc1sc(NC(=O)c2cc(NC(=O)c3cc(NC(=N)c4cccc(Cl)c4)cn3C)cn2C)nc1C(=O)NCCCN(C)C	2 (≈ 2.94 µM)	–	> 32	2 (≈ 2.94 µM)	5.6	13	26.9	5	9.2 (≈ 13.5 µM)	13 (≈ 19.1 µM)
CC(C)CCc1sc(NC(=O)c2cc(NC(=O)c3cc(NC(=N)c4ccccc4)cn3C)cn2C)nc1C(=O)NCCCN(C)C	> 32	–	> 32	4 (≈ 6.19 µM)	5.8	23	26.2	7	> 32	25 (≈ 38.7 µM)
CC(C)CCn1cc(NC(=O)c2cc(NC(=O)c3cc(NC(=N)c4cnc5ccccc5c4)cn3C)cn2C)cc1C(=O)NCCCN(C)C	32 (≈ 47.1 µM)	–	> 32	8 (≈ 11.8 µM)	0.82	2.7	24.8	17	12 (≈ 17.7 µM)	25 (≈ 36.8 µM)
COc1cccc(C(=N)Nc2cc(C(=O)Nc3cc(C(=O)Nc4nc(C(=O)NCCCN(C)C)c(CCC(C)C)s4)n(C)c3)n(C)c2)c1	1 (≈ 1.48 µM)	–	> 32	2 (≈ 2.96 µM)	5.8	17	26.8	7	> 32	25 (≈ 37 µM)
CN(C)CCCNC(=O)c1cc(NC(=O)c2cc(NC(=O)c3cc(NC(=N)c4cnc5ccccc5c4)cn3C)cn2C)cn1C	> 32	–	> 32	8 (≈ 12.8 µM)	0.6	5.7	19.7	> 17	> 32	25 (≈ 40.1 µM)
CC(=O)Nc1cc(C(=O)Nc2cc(C(=O)Nc3cc(C(=O)NCCCN(C)C)n(C)c3)n(C)c2)n(C)c1	> 32	inactive	> 32	>32	7	> 100	18.3	5	–	–
COc1cccc(C(=N)Nc2cc(C(=O)Nc3cc(C(=O)Nc4cc(C(=O)NCCCN(C)C)n(C)c4)n(C)c3)n(C)c2)c1	> 32	inactive	> 32	>32	1.4	44	17.5	11	–	–
CC(C)CCc1sc(NC(=O)c2cc(NC(=O)c3cc(NC(=N)N)cn3C)cn2C)nc1C(=O)NCCCN(C)C	16 (≈ 27.4 µM)	inactive	> 32	4 (≈ 6.84 µM)	6.1	15	23.4	4	20 (≈ 34.2 µM)	–
CC(C)CCn1cc(NC(=O)c2cc(NC(=O)c3cc(NC(=N)c4ccccc4)cn3C)cn2C)cc1C(=O)NCCCN(C)C	> 32	inactive	> 32	>32	1.2	33	22.6	8	–	–
